inhibition, Ki and inhibition zone (IZ) data for 15 compounds are collected here from ChEMBL document CHEMBL4706580, “4-Amino-1,2,4-triazole-3-thione-derived Schiff bases as metallo-β-lactamase inhibitors” (Eur J Med Chem, 2020).

Assay [1] in a line: Inhibition of beta-lactamase L1 (unknown origin) expressed in Escherichia coli BL21(DE3) using nitrocefin as substrate by measuring substrate hydrolysis at 100 uM preincubated for 30 mins by spectrophotometric analysis. In short, it runs like this:
(§1)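 Enzyme 0.2–0.8 nM in 25 mM HEPES pH 7.5 with 50 μM ZnCl2 final, pre-incubated 30 min at 21 °C with inhibitor (100 μM screen). Nitrocefin 100 μM final, read at 482 nm, 30 °C. Residual activity vs three uninhibited samples; Ki (1–100 μM inhibitor) from Hanes linearization, competitive model. Triplicate.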

The nature of assay [2]: Inhibition of beta-lactamase VIM2 (unknown origin) expressed in Escherichia coli BL21(DE3) using imipenem as substrate by measuring substrate hydrolysis at 100 uM by spectrophotometric analysis. Put shortly:
(§2)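 Purified enzyme (overproduced in E. coli BL21(DE3), pET-9a; ion-exchange and gel filtration), 1-70 nM final. Reporter substrate 150 μM imipenem, read at 300 nm, 30 °C, 50 mM HEPES pH 7.5. Single-point screen at 100 or 200 μM; Ki from v0/vi vs [I] (0.5–1,000 μM final) assuming competitive inhibition, or Dixon plot. Triplicate.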

The nature of assay [3]: Inhibition of beta-lactamase IMP-1 (unknown origin) expressed in Escherichia coli BL21(DE3) using imipenem as substrate by measuring substrate hydrolysis at 200 uM by spectrophotometric analysis. In short, it runs like this:
as §2

Assay [4] in a line: Inhibition of beta-lactamase VIM2 (unknown origin) expressed in Escherichia coli BL21(DE3) using imipenem as substrate by measuring substrate hydrolysis at 200 uM by spectrophotometric analysis. In short, it runs like this: as §2
Assay [5] in a line: Inhibition of beta-lactamase NDM1 (unknown origin) expressed in Escherichia coli BL21(DE3) using cefotaxime/nitrocefin as substrate by measuring substrate hydrolysis at 100 uM by spectrophotometric analysis.
A short description of assay [6]: Inhibition of beta-lactamase NDM1 (unknown origin) expressed in Escherichia coli BL21(DE3) using cefotaxime/nitrocefin as substrate by measuring substrate hydrolysis at 200 uM by spectrophotometric analysis.
Assay [7] is described as follows: Inhibition of beta-lactamase VIM4 (unknown origin) expressed in Escherichia coli BL21(DE3) using imipenem as substrate by measuring substrate hydrolysis at 100 uM by spectrophotometric analysis. In short, it runs like this: as §2
Assay [8] in a line: Inhibition of beta-lactamase IMP-1 (unknown origin) expressed in Escherichia coli BL21(DE3) using imipenem as substrate by measuring substrate hydrolysis at 100 uM by spectrophotometric analysis. Put shortly: as §2
The nature of assay [9]: Inhibition of beta-lactamase VIM4 (unknown origin) expressed in Escherichia coli BL21(DE3) using imipenem as substrate by measuring substrate hydrolysis at 200 uM by spectrophotometric analysis. Put shortly: as §2
A short description of assay [10]: Inhibition of beta-lactamase CphA (unknown origin) expressed in Escherichia coli BL21(DE3) using imipenem as substrate by measuring substrate hydrolysis by spectrophotometric analysis. In short, it runs like this: (§3)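 Enzyme 0.2–0.8 nM in 15 mM cacodylate pH 6.5, no added zinc, pre-incubated 30 min at 21 °C with inhibitor (100 μM screen). Imipenem substrate added from 10 mM stock; hydrolysis at 300 nm, 30 °C. Residual activity vs three uninhibited samples; Ki (1–100 μM inhibitor) by Hanes linearization, competitive model. Triplicate.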

The nature of assay [11]: Inhibition of beta-lactamase NDM1 (unknown origin) expressed in Escherichia coli BL21(DE3) using cefotaxime/nitrocefin as substrate by measuring substrate hydrolysis by spectrophotometric analysis. Put shortly:
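His-tagged enzyme from E. coli BL21(DE3) pET-15b, affinity-purified, 1-70 nM final. Reporter substrate 120 μM cefotaxime (260 nm) or 100 μM nitrocefin (482 nm), 30 °C, 50 mM HEPES pH 7.5. Inhibitor 0.5–1,000 μM final; competitive Ki from v0/vi vs [I] slope or Dixon plot. Triplicate.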

Assay [12] is described as follows: Inhibition of beta-lactamase VIM-2 (unknown origin) expressed in Escherichia coli LZ2310 assessed as potentiation of cefoxitin antibacterial activity by measuring cefoxitin induced diameter of inhibition zone at 40 uM incubated for 18 hrs by disk diffusion method (reference value: 14 mm). Put shortly: (§4)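 Efflux-deficient E. coli LZ2310 (NorE, MdfA, AcrA knocked out) carrying pLB-II with the cloned MBL gene. Mueller-Hinton, CLSI disk diffusion; antibiotic disks (30 µg cefoxitin for VIM-2, 10 µg ampicillin for VIM-4, 30 µg ceftazidime for NDM-1/IMP-1) loaded with inhibitor in DMSO (≤15 µL). Zone diameter after 18 h, 35 ± 1 °C; DMSO and 220 µg EDTA controls. Triplicate.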

A short description of assay [13]: Inhibition of beta-lactamase VIM2 (unknown origin) expressed in Escherichia coli BL21(DE3) using imipenem as substrate by measuring substrate hydrolysis by spectrophotometric analysis. Put shortly: as §2
Assay [14] can be described thus: Inhibition of beta-lactamase VIM4 (unknown origin) expressed in Escherichia coli BL21(DE3) using imipenem as substrate by measuring substrate hydrolysis by spectrophotometric analysis. Put shortly: as §2
Assay [15] can be described thus: Inhibition of beta-lactamase VIM-4 (unknown origin) expressed in Escherichia coli LZ2310 assessed as potentiation of ampicillin antibacterial activity by measuring ampicillin induced diameter of inhibition zone at 40 uM incubated for 18 hrs by disk diffusion method (reference value: 6 mm). In short, it runs like this: as §4
In general terms: A growth-free zone around the sample is the usual read-out of agar diffusion tests.

Assay [16] in a line: Inhibition of beta-lactamase L1 (unknown origin) expressed in Escherichia coli BL21(DE3) using nitrocefin as substrate by measuring substrate hydrolysis at 200 uM preincubated for 30 mins by spectrophotometric analysis.
A short description of assay [17]: Inhibition of beta-lactamase CphA (unknown origin) expressed in Escherichia coli BL21(DE3) using imipenem as substrate by measuring substrate hydrolysis at 100 uM by spectrophotometric analysis. In short, it runs like this:
as §3

Assay [18] is described as follows: Inhibition of beta-lactamase L1 (unknown origin) expressed in Escherichia coli BL21(DE3) using nitrocefin as substrate by measuring substrate hydrolysis preincubated for 30 mins by spectrophotometric analysis. In short, it runs like this: as §1
Assay [19] can be described thus: Inhibition of beta-lactamase IMP-1 (unknown origin) expressed in Escherichia coli BL21(DE3) using imipenem as substrate by measuring substrate hydrolysis by spectrophotometric analysis. In short, it runs like this: as §2

Active and inactive are the calls of the source. The rule behind the calls is not given here.

Usually inhibition stands for the drop in the measured response relative to a control, in per cent. `S=c1[nH]nc(-c2cccc(Br)c2)n1/N=C/c1ccc(OCc2ccccc2)cc1`: the inhibition in [1] is 15%. Besides, the inhibition entry in assay [2], in assay [3], in [4], in assay [5], in assay [6] and in assay [7] was “inactive” throughout. Besides, the inhibition entry in [8] and in assay [9] was “inactive” throughout.

The Ki is a measure of affinity in units of concentration, obtained from inhibition or displacement. High values mean a looser hold on the target, low ones a stronger hold on the target. With `Oc1ccc(/C=N/n2c(CCc3ccccc3)n[nH]c2=S)c(O)c1`, the inhibition in assay [1] came out at 51%; in [7] it was 54%; in assay [8], 45%. Besides, the values for the Ki in assay [10], in [11] and in assay [13] were 6 µM, 168 µM and 9 µM, respectively. In [12], the inhibition zone (IZ) is 14 mm.

With `Oc1ccc(/C=N/n2c(-c3ccccc3)n[nH]c2=S)c(O)c1`, the inhibition in assay [1] was found to be 46%; in assay [8] it was 54%. Also, the Ki in [10] worked out at 26 µM; in assay [14] it was 1700 nM. The values for the inhibition zone (IZ) in assay [15] and in assay [12] were 6 mm and 14 mm, respectively.

Take `S=c1[nH]nc(C(c2ccccc2)c2ccccc2)n1/N=C/c1ccc(OCc2ccccc2)cc1`: the inhibition entry in [1], in [2], in assay [4], in assay [7], in [9] and in assay [16] was “inactive” each time. For the same compound, the inhibition in assay [3] is 50%; in [6], 60%.

For the compound `S=c1[nH]nc(Cc2ccccc2)n1/N=C/c1ccc(OCc2ccccc2)cc1`, the inhibition in assay [1] is 31%. Moreover, the inhibition result in assay [2], in assay [3], in assay [4], in assay [5], in assay [6] and in assay [7] was “inactive” in each case. Besides, the inhibition entry in [8] and in assay [9] was “inactive” each time. The same compound yielded a Ki in [10] of 5.5 µM.

Take `Cc1ccccc1-c1n[nH]c(=S)n1/N=C/c1cc(O)ccc1O`: the inhibition in assay [1] was 48%; in [5], 37%; in assay [8] it was 54%; in [17] it was 54%. Moreover, the Ki came out at 1600 nM in assay [14] and 11 µM in assay [13]. In addition, the results for the inhibition zone (IZ) in assay [15] and in assay [12] were 6 mm and 14 mm, respectively.

On to `COc1cc(O)ccc1/C=N/n1c(-c2ccccc2C)n[nH]c1=S`, for which the Ki in [10] turned out to be 4 µM; in [18], 6 µM; in assay [14] it was 2400 nM; in [11] it was 120 µM; in assay [13], 10 µM. Moreover, the inhibition result in assay [3] and in assay [8] was “inactive” throughout. Moreover, the inhibition zone (IZ) in assay [15] is 7 mm; in assay [12], 14 mm.

As for `Fc1cccc(-c2n[nH]c(=S)n2/N=C/c2ccc(OCc3ccccc3)cc2)c1`, the inhibition result in [1], in assay [2], in assay [4], in assay [5], in assay [6] and in assay [7] was “inactive” each time. Besides, the inhibition entry in [9] and in assay [16] was “inactive” throughout. In [8], this compound returned an inhibition of 60%.

Consider `O=C(O)c1ccccc1/C=N/n1c(Cc2ccccc2)n[nH]c1=S`, for which the inhibition in [1] was found to be 59%; in [6], 60%; in assay [7] it was 57%; in assay [8], 48%; in assay [17] it was 51%. Moreover, the inhibition zone (IZ) in [12] amounted to 14 mm. Also, the Ki in assay [13] worked out at 3.2 µM.

On to `Cc1ccccc1-c1n[nH]c(=S)n1/N=C/c1ccc(F)cc1`, for which the inhibition worked out at 30% in [1], 60% in assay [6] and 30% in [8]. Moreover, the inhibition entry in [2], in assay [4], in assay [7] and in [9] was “inactive” throughout.

For `S=c1[nH]nc(CCc2ccccc2)n1/N=C/c1ccc(OCc2ccccc2)cc1`, the Ki in assay [19] was found to be 9 µM; in assay [10] it was 1 µM; in assay [18], 32 µM; in assay [14], 2000 nM. In addition, the inhibition entry in assay [2] and in assay [4] was “inactive” in each case. For the same compound, the inhibition in [5] worked out at 30%. Moreover, the inhibition zone (IZ) in [15] stood at 6 mm.

Take `O=C(O)c1ccccc1/C=N/n1c(-c2cc(O)ccc2O)n[nH]c1=S`: the Ki in assay [10] was found to be 52 µM; in [18] it was 38 µM; in assay [14] it was 200 nM; in assay [11] it was 79 µM; in assay [13], 0.6 µM. Moreover, the inhibition result in [3] and in assay [8] was “inactive” in each case. For the same compound, the inhibition zone (IZ) in assay [15] is 6 mm; in [12] it was 14 mm.

As for `Oc1ccc(/C=N/n2c(-c3cc(Cl)cc(Cl)c3)n[nH]c2=S)c(O)c1`, the inhibition in assay [1] stood at 40%; in assay [5], 50%; in assay [8], 55%. The Ki stood at 4000 nM in assay [14] and 3.8 µM in [13]. Also, the inhibition zone (IZ) in [12] is 14 mm.

On to `Oc1ccc(/C=N/n2c(-c3ccc(OCc4ccccc4)cc3)n[nH]c2=S)c(O)c1`, for which the inhibition entry in assay [1], in [2], in assay [4], in assay [7], in [9] and in assay [16] was “inactive” throughout. In addition, the inhibition in assay [5] came out at 42%; in [8] it was 62%.

On to `Cc1ccccc1-c1n[nH]c(=S)n1/N=C/c1ccc([N+](=O)[O-])cc1`, for which the inhibition stood at 56% in assay [1], 43% in [8] and 59% in assay [17]. In addition, the inhibition result in [2], in assay [4], in assay [5] and in assay [6] was “inactive” each time. In addition, the Ki in assay [14] worked out at 1400 nM. In addition, the inhibition zone (IZ) in [15] was 6 mm.
